Only some compounds are listed: those with a hit (about 1.9% of all), similar ones and a draw of the others.
M5 antag: human M5 muscarinic receptor antagonists, primary screen, CHO cells, Fluo-8 calcium fluorescence; Muscarinic acetylcholine receptor M5 (Homo sapiens), P08912; CHO-hM5 cells, ACh EC80; inhibition, % at 3 µM; 0.59% of 360,000 active; AID 624040, 2012;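 active = inhibition above a per-plate cutoff, the mean of that plate's test compounds plus 3 SD, cut at about 27% in these data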
Target sequence (P08912 whole entry, looked up): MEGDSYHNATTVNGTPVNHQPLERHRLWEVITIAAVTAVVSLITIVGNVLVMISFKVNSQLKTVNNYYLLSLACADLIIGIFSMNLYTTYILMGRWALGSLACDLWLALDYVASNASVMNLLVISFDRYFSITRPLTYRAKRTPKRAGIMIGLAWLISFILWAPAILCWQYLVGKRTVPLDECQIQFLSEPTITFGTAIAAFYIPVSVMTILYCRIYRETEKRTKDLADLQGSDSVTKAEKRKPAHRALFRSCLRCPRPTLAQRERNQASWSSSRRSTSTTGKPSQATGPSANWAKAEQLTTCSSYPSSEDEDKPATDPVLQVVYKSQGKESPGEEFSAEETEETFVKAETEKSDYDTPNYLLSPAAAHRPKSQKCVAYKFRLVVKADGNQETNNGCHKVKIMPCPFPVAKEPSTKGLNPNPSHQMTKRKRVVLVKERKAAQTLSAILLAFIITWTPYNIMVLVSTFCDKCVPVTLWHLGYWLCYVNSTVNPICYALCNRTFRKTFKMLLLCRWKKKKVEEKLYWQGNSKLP
M5 PAM: human M5 muscarinic receptor positive allosteric modulators, primary screen, CHO-K1 cells, Fluo-8 calcium fluorescence. CHO-K1 hM5, ACh EC20 PAM; 0% = ACh EC20, 100% = ACh EC100. activation, % at 3 µM. 0.3% of 360,000 active. AID 624038, 2012;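 active = activation above the run cutoff, the mean activation of all test compounds plus 3 SD, cut at about 18% in these data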
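Assay system: CHO-K1 hM5 cells. Also added: acetylcholine at EC20 concentration, added after compound. Dosing: 3 µM, single dose. Times: compound preincubation 140 s before EC20 acetylcholine addition. Signal: Fluo-8 calcium fluorescence. Measure: % activation relative to EC20 and EC100 ACh responses. Repeats: singlicate, one well per test compound.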
CHRM4 agonist: human M4 muscarinic receptor agonists, primary screen, CHO-K1 cells, Fluo-8 calcium fluorescence; Muscarinic acetylcholine receptor M4 (Homo sapiens), P08173; CHO-K1 hM4/Gqi5; vehicle 0%, full acetylcholine response 100%; activation, % at 3 µM; 0.14% of 360,000 active; AID 624127, 2012;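 active = activation above the run mean over all test wells plus 3 SD, cut at about 32% in these data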;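 note: peak over basal fluorescence ratio per well then scaled between controls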
M4 PAM: human M4 muscarinic receptor positive allosteric modulators, primary screen, CHO-K1 cells, Fluo-8 calcium fluorescence | Muscarinic acetylcholine receptor M4 (Homo sapiens), P08173 | CHO-K1 hM4/Gqi5, ACh EC20; 0% = ACh EC20, 100% = maximal ACh | activation, % at 3 µM | 0.4% of 360,000 active | AID 624126, 2012;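 active = activation above its plate's cutoff, the mean activation of sample wells plus 3 SD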
M4 antag: human M4 muscarinic receptor antagonists, primary screen, CHO cells, Fluo-8 calcium fluorescence. inhibition, % at 3 µM. 0.73% of 360,000 active. CHO-hM4 cells, ACh EC80. Muscarinic acetylcholine receptor M4 (Homo sapiens), P08173;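 active = inhibition above its plate's cutoff, the mean inhibition of sample wells plus 3 SD, cut at about 27% in these data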
M5 ag: human M5 muscarinic receptor agonists, primary screen, CHO-K1 cells, Fluo-8 calcium fluorescence; Muscarinic acetylcholine receptor M5 (Homo sapiens), P08912; CHO-K1 hM5 cells; 0% DMSO wells, 100% maximal acetylcholine response; activation, % at 3 µM; 0.19% of 360,000 active;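 active = activation above the run's mean over test compounds plus 3 SD, cut at about 23% in these data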;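 note: signal is peak over basal fluorescence ratio across the kinetic read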
A number is an active result; - = inactive; ! = not confirmed by another sample.

SMILES	M5 antag	M5 PAM	CHRM4 agonist	M4 PAM	M4 antag	M5 ag
O=C(Nc1ccccc1)Nc1ccc(F)c([N+](=O)[O-])c1	27	-	-	-	-	-
CC(=O)Nc1c(I)c(NC(C)=O)c(I)c(C(=O)O)c1I	-	-	-	-	-	62.8!
O=C(c1ccc(N2CCCC2=O)cc1)N1CCN(c2cccc(C(F)(F)F)c2)CC1	-	-	-	-	-	-
CCOc1ccc(NC(=O)CN2C(=O)NC(C)(c3ccc(OC(F)F)cc3)C2=O)cc1 (stereo not drawn)	-	-	51.0	-	-	-
O=C(CCN1CCCCO1)N1CCCC(N2CCN(c3ccc(F)cc3)CC2)C1 (stereo not drawn)	-	-	-	-	-	-
COc1ccc(-c2csc(NC(=O)c3c(OC)cccc3OC)n2)cc1	-	-	-	-	-	-
CC1=Nn2c(nnc2C2CCCCC2)SC1	-	-	-	31.1	-	-
CCC1(CC)NC(=O)N(CC(=O)OCC(=O)Nc2cc(C)ccc2C)C1=O	-	-	-	18.4	-	-
Cc1ccnc2nc(C(=O)Nc3nccs3)nn12	-	-	-	-	-	-
Cc1c(C(=O)O)sc(=S)n1-c1ccccc1	-	-	-	20	-	-
Cc1ccc(NC(=O)C2CCN(S(=O)(=O)c3ccc4c(c3)NC(=O)C(C)S4)CC2)cc1C (stereo not drawn)	36	-	-	-	-	-
COc1cc(C(=O)Oc2cccc(Nc3ncnc4ccccc34)c2)cc(OC)c1OC	29	-	-	-	31	-
Cc1c(N=Cc2c(O)n(C3CCCCC3)c(=O)[nH]c2=O)c(=O)n(-c2ccccc2)n1C	-	20	-	-	-	-
O=C(NCc1cccnc1)c1nc(-c2ccc(C(F)(F)F)cc2)no1	-	-	-	-	-	-
O=C(/C=C/c1ccc(F)cc1)NC(=S)N1CCN(c2ccccn2)CC1	-	18.7	-	-	-	-
CCOc1ccc(CCNC(=O)c2cc(C)on2)cc1OCC	-	-	-	20.8	-	-
CN1C[C@@H]2C(c3ccccc3)C3(c4ccc(C#N)cc4)CC2(C3)[C@H]1c1ccccc1 (stereo partly drawn)	-	-	-	-	-	-
CCCn1c(=O)c2ccccc2n2c(SCC(=O)c3ccc(CC)cc3)nnc12	-	-	-	-	-	-
O=C(CCCn1ncn2c(cc3occc32)c1=O)NCc1cccc(Cl)c1	-	-	-	20	-	-
CCC1c2ccc(C)n2CCN1C(=O)Nc1cc(Cl)ccc1OC (stereo not drawn)	-	-	-	-	-	-
NCCc1nnc(SCc2c(Cl)cccc2Cl)o1	-	-	-	-	-	-
Cc1nc(NC(=O)c2ccco2)sc1-c1csc(Nc2ccc(Cl)cc2)n1	-	-	-	-	-	43
CCNC(=O)c1ccc(CSc2nc3ccccc3s2)cc1	34	-	-	-	-	-
CC(=O)Nc1ccc(NC(=O)CNC(=O)c2sc3ccccc3c2Cl)cc1	-	-	-	-	-	-
COc1ccc(Br)cc1S(=O)(=O)NNC(=O)c1c(C)nc2ccccn12	-	-	-	-	-	-
CCCN1C(=O)S/C(=C/c2ccc(N3CCOCC3)o2)C1=O	-	-	-	-	31	-
O=C(Cc1ccccc1)NCCc1ccc(Cl)cc1Cl	-	-	-	-	-	-
O=C(NC(=S)Nc1ccc(F)c([N+](=O)[O-])c1)c1ccccc1F	-	-	-	-	-	-
O=C(NC(=S)N1CCCCC1CO)c1cccs1 (stereo not drawn)	-	24.3	-	-	-	-

Assay outcomes as filed in PubChem.
